Test results as given in ChEMBL document CHEMBL3124843, “Synthesis, cytostatic, antimicrobial, and anti-HCV activity of 6-substituted 7-(het)aryl-7-deazapurine ribonucleosides” (J Med Chem, 2014).
Active and inactive are the calls of the source. How the calls were made is not given here.

Tests used:
Candida tropicalis = experiment: Antifungal activity against Candida tropicalis after 48 hrs; type: functional, organism-based
Staphylococcus aureus [1] = experiment: Antibacterial activity against Staphylococcus aureus CCM 3953 after 24 hrs; type: functional, organism-based
[2] = Cytostatic activity against human CEM-DNR-bulk cells after 72 hrs by MTT assay; type: functional, cell-based
In short: (§1)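 IC50 is the concentration that cuts cell growth by 50%, read by quantitative metabolic MTT staining after a 3-day treatment. The resistant sublines were made by raising the concentration of the cytotoxic drug step by step. CEM-DNR-bulk (daunorubicin-selected) stably overexpresses mrp-1. K562-TAX (paclitaxel-selected) expresses only mdr-1. HCT116p53−/− carries null p53 alleles. BJ and MRC-5 are nonmalignant fibroblasts.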

K562 [3] = experiment: Cytostatic activity against paclitaxel-resistant human K562 cells after 72 hrs by MTT assay; type: functional, cell-based; settings: K562, 72 h; in short: as §1
Candida parapsilosis = experiment: Antifungal activity against Candida parapsilosis after 48 hrs; type: functional, organism-based
Hepatitis C virus [4] = experiment: Antiviral activity against Hepatitis C virus subtype 2a infected in human HuH7 cells; type: functional, organism-based, Hepacivirus hominis; settings: genotype 2a, Huh-7
CCRF-CEM [5] = experiment: Cell cycle arrest in human CCRF-CEM cells assessed as accumulation at sub-G1 phase at IC50 after 24 hrs by propidium iodide staining-based flow cytometric analysis (reference value: 9.6%); type: functional
Pseudomonas aeruginosa [6] = experiment: Antibacterial activity against Pseudomonas aeruginosa CCM 3955 after 24 hrs; type: functional, organism-based
CCRF-CEM [7] = experiment: Cell cycle arrest in human CCRF-CEM cells assessed as accumulation at G2/M phase at IC50 after 24 hrs by propidium iodide staining-based flow cytometric analysis (reference value: 14.2%); type: functional
Enterococcus faecalis = experiment: Antibacterial activity against Enterococcus faecalis CCM 4224 after 24 hrs; type: functional, organism-based
Hepatitis C virus [8] = experiment: Antiviral activity against Hepatitis C virus subtype 1b infected in human HuH7 cells; type: functional, organism-based, Hepacivirus hominis; settings: genotype 1b, Huh-7
Escherichia coli [9] = experiment: Antibacterial activity against Escherichia coli CCM 3954 after 24 hrs; type: functional, organism-based
CCRF-CEM [10] = experiment: Mitotic arrest in human CCRF-CEM cells assessed as pH3Ser10-positive cells at IC50 after 24 hrs by propidium iodide staining-based flow cytometric analysis (reference value: 1.4%); type: functional
CCRF-CEM [11] = experiment: Cytostatic activity against human CCRF-CEM cells after 72 hrs by MTT assay; type: functional, cell-based; in short: as §1
CCRF-CEM [12] = experiment: Inhibition of DNA synthesis in human CCRF-CEM cells assessed as BrdU-positive cells at IC50 after 24 hrs by propidium iodide staining-based flow cytometric analysis (reference value: 50.1%); type: functional; design: scale not given: the % may be the effect or the level left
HCT-116 [13] = experiment: Cytostatic activity against human HCT116 cells after 72 hrs by MTT assay; type: functional, cell-based; settings: HCT-116, 72 h; in short: as §1
Staphylococcus aureus [14] = experiment: Antibacterial activity against methicillin-resistant Staphylococcus aureus MRSA 4591 after 24 hrs; type: functional, organism-based
Escherichia coli [15] = experiment: Antibacterial activity against multi-resistant Escherichia coli C/16702 after 24 hrs; type: functional, organism-based
[16] = test system: Staphylococcus haemolyticus; experiment: Antibacterial activity against methicillin-resistant Staphylococcus haemolyticus A/16568 after 24 hrs; type: functional, organism-based
CCRF-CEM [17] = experiment: Cell cycle arrest in human CCRF-CEM cells assessed as accumulation at S phase at IC50 after 24 hrs by propidium iodide staining-based flow cytometric analysis (reference value: 44.8%); type: functional
[18] = Cytotoxicity against human HuH7 cells infected with Hepatitis C virus subtype 1b; type: cell-based, Huh-7
[19] = Antiproliferative activity against human HeLaS3 cells after 72 hrs by XTT assay; type: functional, cell-based; settings: HeLa S3, 72 h
In short: (§2)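 Antiproliferative test on HL-60 promyelocytic leukemia and HeLa S3 cervical carcinoma cells growing in liquid suspension.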

CCRF-CEM [20] = experiment: Inhibition of RNA synthesis in human CCRF-CEM cells assessed as BrU-positive cells at IC50 after 24 hrs by propidium iodide staining-based flow cytometric analysis (reference value: 43.3%); type: functional; design: scale not given: the % may be the effect or the level left
Candida albicans = experiment: Antifungal activity against Candida albicans after 48 hrs; type: functional, organism-based
CCRF-CEM [21] = experiment: Cell cycle arrest in human CCRF-CEM cells assessed as accumulation at G1 phase at IC50 after 24 hrs by propidium iodide staining-based flow cytometric analysis (reference value: 41%); type: functional
BJ = experiment: Cytostatic activity against human BJ cells after 72 hrs by MTT assay; type: ADME, cell-based; in short: as §1
Pichia kudriavzevii = experiment: Antifungal activity against Candida crusei after 48 hrs; type: functional, organism-based
A549 = experiment: Cytostatic activity against human A549 cells after 72 hrs by MTT assay; type: functional, cell-based; settings: A549, 72 h; in short: as §1
[22] = Cytotoxicity against human HuH7 cells infected with Hepatitis C virus subtype 2a; type: cell-based, Huh-7
K562 [23] = experiment: Cytostatic activity against human K562 cells after 72 hrs by MTT assay; type: functional, cell-based; settings: K562, 72 h; in short: as §1
MRC5 = experiment: Cytostatic activity against human MRC5 cells after 72 hrs by MTT assay; type: ADME, cell-based; settings: MRC5, 72 h; in short: as §1
Pseudomonas aeruginosa [24] = experiment: Antibacterial activity against multi-resistant Pseudomonas aeruginosa A/16575 after 24 hrs; type: functional, organism-based
HL-60 = experiment: Antiproliferative activity against human HL60 cells after 72 hrs by XTT assay; type: functional, cell-based; settings: HL-60, 72 h; in short: as §2
HCT-116 [25] = experiment: Cytostatic activity against p53-deficient human HCT116 cells after 72 hrs by MTT assay; type: functional, cell-based; settings: HCT-116, 72 h; in short: as §1
HepG2 = experiment: Antiproliferative activity against human HepG2 cells after 72 hrs by XTT assay; type: functional, cell-based; settings: HepG2, 72 h

Row | SMILES | Activity (Candida tropicalis) | Activity (Staphylococcus aureus [1]) | IC50 [2] [µM] | IC50 (K562 [3]) [µM] | Activity (Candida parapsilosis) | EC50 (Hepatitis C virus [4]) [µM] | Activity (CCRF-CEM [5]) [%] | Activity (Pseudomonas aeruginosa [6]) | Activity (CCRF-CEM [7]) [%] | Activity (Enterococcus faecalis) | EC50 (Hepatitis C virus [8]) [µM] | Activity (Escherichia coli [9]) | Activity (CCRF-CEM [10]) [%] | IC50 (CCRF-CEM [11]) [µM] | IC50 (HCT-116 [13]) [µM] | Activity (Staphylococcus aureus [14]) | Activity (Escherichia coli [15]) | Activity [16] | CC50 [18] [µM] | IC50 [19] [µM] | other results
1 | Nc1ncnc2c1c(-c1cccs1)cn2[C@@H]1O[C@H](CO)[C@@H](O)[C@H]1O | inactive | inactive | 0.17 | 0.02 | inactive | > 44 | 18.6 | inactive | 10.1 | inactive | > 44 | inactive | 1.4 | 0.02 | 0.01 | inactive | inactive | inactive | > 44 | 0.02 | Activity (CCRF-CEM [12]): 52.4%; Activity (CCRF-CEM [17]): 39.2%; Activity (CCRF-CEM [20]): 15.2%; Activity (Candida albicans): inactive; Activity (CCRF-CEM [21]): 50.6%; IC50 (BJ): 65.6 µM; Activity (Pichia kudriavzevii): inactive; IC50 (A549): 0.04 µM; CC50 [22]: > 44 µM; IC50 (K562 [23]): 0.03 µM; IC50 (MRC5): 39.4 µM; Activity (Pseudomonas aeruginosa [24]): inactive
2 | COc1ncnc2c1c(-c1cccs1)cn2[C@@H]1O[C@H](CO)[C@@H](O)[C@H]1O | inactive | inactive | 12.1 | 6.2 | inactive | > 44 | 7.5 | inactive | 9.8 | inactive | 1.08 | inactive | 1.1 | 0.09 | 0.08 | inactive | inactive | inactive | > 44 | 1.76 | IC50 (HL-60): 0.08 µM; IC50 (HCT-116 [25]): 0.44 µM; Activity (CCRF-CEM [20]): 0.1%; Activity (Candida albicans): inactive; IC50 (HepG2): 13.9 µM; IC50 (BJ): 62.8 µM; Activity (Pichia kudriavzevii): inactive; IC50 (A549): 4.85 µM; CC50 [22]: > 44 µM; IC50 (K562 [23]): 0.07 µM; IC50 (MRC5): 43.2 µM; Activity (Pseudomonas aeruginosa [24]): inactive
